The values below come from ChEMBL document CHEMBL1921780, “Novel 3-nitro-1H-1,2,4-triazole-based aliphatic and aromatic amines as anti-chagasic agents” (J Med Chem, 2011).

Each structure is given as a SMILES string. Where only a bound is given, the exact number is not on record here.

In series [1] the test system is Trypanosoma brucei rhodesiense. In words: Antitrypanosomal activity against blood stream form of Trypanosoma brucei rhodesiense STIB 900 […] after 72 hrs by alamar blue assay. The format is functional, organism-based. Conditions: STIB 900, 72 h. For orientation: Resazurin is reduced to fluorescent resorufin, in cell work by metabolically active cells.

The subject of the next series is L6. As to the kind of experiment: Cytotoxicity against rat L6 cells after 72 hrs by alamar blue assay. The note with it: L6, 72 h. In kind it is cell-based. An outline of the steps:
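Run in 96-well plates with a compound dose series. T. cruzi was tested as amastigotes inside infected L6 rat skeletal myoblasts. Uninfected L6 cells were used for cytotoxicity. IC50 was obtained by linear regression from sigmoidal dose–inhibition curves.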

Series [2] in a line: Selectivity index, ratio of IC50 for rat L6 cells to IC50 for Trypanosoma brucei rhodesiense STIB 900. The format is toxicity, cell-based. Conditions: L6 cells versus Trypanosoma brucei rhodesiense STIB 900, read-out: Ratio IC50. An outline of the steps:
(§1)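 Selectivity index is the L6 myoblast IC50 divided by the IC50 for each parasite. L. donovani was tested as axenic amastigotes. Both IC50s came from 96-well dose-response screens fitted by linear regression of sigmoidal curves.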

Series [3] is described as follows: Selectivity index, ratio of IC50 for rat L6 cells to IC50 for Trypanosoma cruzi Tulahuen C4. The format is toxicity, cell-based. Conditions: L6 cells versus Trypanosoma cruzi Tulahuen C4, read-out: Ratio IC50. An outline of the steps: as §1
Another series concerns Leishmania donovani. As to the kind of experiment: Antileishmanial activity against Leishmania donovani MHOM-ET-67/L82 axenic amastigotes after 72 hrs by alamar blue assay. The note with it: MHOM-ET-67/L82, 72 h.
For a further series, the system named is Trypanosoma cruzi. In words: Antitrypanosomal activity against amastigotes of Trypanosoma cruzi Tulahuen C4 infected in rat L6 cells after 72 hrs by alamar blue assay. Conditions: Tulahuen C4, L6, 72 h.
A short description of series [4]: Selectivity index, ratio of IC50 for rat L6 cells to IC50 for Leishmania donovani MHOM-ET-67/L82. Conditions: L6 cells versus Leishmania donovani MHOM-ET-67/L82, read-out: Ratio IC50. The format is toxicity, cell-based. An outline of the steps:
as §1

One may read the IC50 as the concentration that gives 50% inhibition. A low value points to greater potency.

Consider `Cc1nc(NCCCn2ccnc2[N+](=O)[O-])c2ccccc2n1`, for which the IC50 in series [1] stood at 3.46 µM; with L6 it was 31.6 µM; in the series on Leishmania donovani it was 68.3 µM; with Trypanosoma cruzi it was 2.1 µM. Moreover, the selectivity ratio amounted to 9 in series [2] and 15 in series [3].

Take `FC(F)(F)c1cc(CNCCCCn2cncn2)cc(C(F)(F)F)c1`: the IC50 in series [1] was 32.3 µM; with L6 it was above 224 µM; in the series with Leishmania donovani, 172 µM; in the series with Trypanosoma cruzi, 123 µM. Besides, the selectivity ratio is above 7 in series [2], above 2 in series [3] and above 1 in series [4].

Consider `O=C1C(Cl)=C(NCCCn2cnc([N+](=O)[O-])n2)C(=O)c2ccccc21`, for which the IC50 in series [1] was 0.882 µM; in the series with L6, 7.16 µM; in the series with Leishmania donovani, 6.53 µM; with Trypanosoma cruzi, 15.6 µM. For the same compound, the values for the selectivity ratio in series [2] and in series [4] were 8 and 1, respectively.

Take `O=[N+]([O-])c1nccn1CCCCNc1nc(-c2ccccc2)nc(Cl)c1-c1ccccc1`: the IC50 is 15.5 µM in series [1], 11.7 µM in the series on L6, 12.4 µM in the series with Leishmania donovani and 9.67 µM in the series on Trypanosoma cruzi. Moreover, the selectivity ratio in series [2], in series [3] and in series [4] was 1 each time.

Consider `O=C1C(Cl)=C(NCCCn2ccnc2[N+](=O)[O-])C(=O)c2ccccc21`, for which the IC50 in series [1] came to 0.621 µM; with L6 it was 3.91 µM; in the series with Leishmania donovani, 0.516 µM; in the series with Trypanosoma cruzi it was 30.1 µM. Further, the results for the selectivity ratio in series [2] and in series [4] were 6 and 8, respectively.

`Cc1cc(NCCCn2cnc([N+](=O)[O-])n2)nc(N)n1`: the IC50 is 2.19 µM in series [1], above 286 µM in the series with L6, above 95.4 µM with Leishmania donovani and 33.7 µM in the series with Trypanosoma cruzi. For the same compound, the selectivity ratio in series [2] is above 131; in series [3], above 8.

For `O=[N+]([O-])c1nccn1CCCN(Cc1ccc2cc(Br)ccc2n1)Cc1ccc2cc(Br)ccc2n1`, the IC50 in series [1] worked out at 14.2 µM; in the series with L6, 93.6 µM; in the series with Leishmania donovani it was 18.7 µM; in the series on Trypanosoma cruzi, 4.67 µM. Besides, the selectivity ratio in series [2] was 7; in series [3], 20; in series [4], 5.

Regarding `O=[N+]([O-])c1nccn1CCCCNc1ccnc2cc(Cl)ccc12`, the IC50 in series [1] came out at 1.87 µM; with L6 it was 66.8 µM; in the series on Leishmania donovani, 39.1 µM; in the series on Trypanosoma cruzi, 3.51 µM. Also, the selectivity ratio was determined as 36 in series [2], 19 in series [3] and 2 in series [4].

`Cc1cc(NCCCCn2ccnc2[N+](=O)[O-])nc(N)n1`: the IC50 in series [1] was 11.8 µM; in the series with L6 it was above 275 µM; in the series on Leishmania donovani it was 98.1 µM; in the series with Trypanosoma cruzi it was 41.8 µM. Besides, the selectivity ratio was above 23 in series [2], above 7 in series [3] and above 3 in series [4].

On to `O=[N+]([O-])c1nccn1CCCN(Cc1ccc(C(F)(F)F)cc1)Cc1ccc(C(F)(F)F)cc1`, for which the IC50 in series [1] is 23 µM; with L6, above 172 µM; with Leishmania donovani, 6.49 µM; in the series on Trypanosoma cruzi, 3.77 µM. Moreover, the results for the selectivity ratio in series [2], in series [3] and in series [4] were above 7, above 46 and above 27, respectively.

Consider `O=[N+]([O-])c1nccn1CCCN(Cc1cccc(C(F)(F)F)c1)Cc1cccc(C(F)(F)F)c1`, for which the IC50 in series [1] came to 21.6 µM; in the series on L6, 79.6 µM; in the series with Leishmania donovani, 4.27 µM; with Trypanosoma cruzi, 8.02 µM. Also, the selectivity ratio came out at 4 in series [2], 10 in series [3] and 19 in series [4].

With `Clc1ccc2c(NCCCCn3cncn3)ccnc2c1`, the IC50 in series [1] is 21.8 µM; in the series with L6, above 298 µM; in the series with Leishmania donovani it was above 298 µM; in the series with Trypanosoma cruzi, 92.1 µM. The selectivity ratio is above 14 in series [2] and above 3 in series [3].

Regarding `O=[N+]([O-])c1nccn1CCCCNc1c2ccccc2nc2ccccc12`, the IC50 in series [1] was found to be 0.601 µM; with L6, 1.68 µM; in the series on Leishmania donovani, 14.8 µM; in the series on Trypanosoma cruzi, 0.926 µM. The selectivity ratio in series [2] was 3; in series [3], 2.

For `O=[N+]([O-])c1nccn1CCCCNc1nc(-c2ccccc2)nc2ccccc12`, the IC50 was found to be 2.76 µM in series [1], 32.5 µM with L6, 6.17 µM in the series on Leishmania donovani and 3.63 µM in the series with Trypanosoma cruzi. Moreover, the values for the selectivity ratio in series [2], in series [3] and in series [4] were 12, 9 and 5, respectively.

`COc1cc2nc(Cl)nc(NCCCCn3ccnc3[N+](=O)[O-])c2cc1OC`: the IC50 in series [1] was 2.26 µM; with L6, 16.5 µM; with Leishmania donovani, 3.63 µM; with Trypanosoma cruzi it was 0.968 µM. The selectivity ratio in series [2] turned out to be 7; in series [3], 17; in series [4], 5.

In the case of `O=[N+]([O-])c1nccn1CCCN1CCN(Cc2ccc(C(F)(F)F)cc2)CC1`, the 50% inhibitory concentration (IC50) in series [1] was 15.3 µM; with L6, above 191 µM; in the series with Leishmania donovani, above 191 µM; in the series on Trypanosoma cruzi it was 20.7 µM. Moreover, the selectivity ratio in series [2] was above 13; in series [3], above 9.

As to `O=[N+]([O-])c1nccn1CCCNCc1cc(C(F)(F)F)cc(C(F)(F)F)c1`, the IC50 in series [1] is 13.8 µM; in the series with L6, 140 µM; in the series with Leishmania donovani it was above 69.4 µM; with Trypanosoma cruzi it was 24.5 µM. Further, the values for the selectivity ratio in series [2], in series [3] and in series [4] were 10, 6 and below 2, respectively.

As for `O=[N+]([O-])c1nccn1CCCNc1ccnc2cc(Cl)ccc12`, the IC50 in series [1] came to 1.4 µM; in the series with L6, 24.9 µM; in the series on Leishmania donovani it was 54.4 µM; with Trypanosoma cruzi, 1.04 µM. Also, the selectivity ratio in series [2] was 18; in series [3] it was 24.

Regarding `O=[N+]([O-])c1ncn(CCCN(Cc2cc(C(F)(F)F)cc(C(F)(F)F)c2)Cc2cc(C(F)(F)F)cc(C(F)(F)F)c2)n1`, the IC50 came to 8.17 µM in series [1], 78.8 µM in the series on L6, 4.87 µM in the series with Leishmania donovani and 1.96 µM in the series with Trypanosoma cruzi. The results for the selectivity ratio in series [2], in series [3] and in series [4] were 10, 40 and 16, respectively.

Take `O=[N+]([O-])c1nccn1CCNc1c2ccccc2nc2ccccc12`: the IC50 in series [1] was 0.996 µM; in the series on L6, 0.308 µM; with Leishmania donovani, 9.09 µM; with Trypanosoma cruzi, 0.996 µM.

As for `O=[N+]([O-])c1nccn1CCCNCc1ccc2cc(Br)ccc2n1`, the IC50 in series [1] turned out to be 8.56 µM; in the series with L6, 137 µM; with Leishmania donovani, 80.3 µM; with Trypanosoma cruzi, 6.05 µM. In addition, the selectivity ratio came out at 16 in series [2], 23 in series [3] and 2 in series [4].

Consider `Cc1cc(NCCCn2ccnc2[N+](=O)[O-])nc(N)n1`, for which the IC50 was 10.3 µM in series [1], above 287 µM with L6, above 95.7 µM in the series with Leishmania donovani and 7.08 µM in the series with Trypanosoma cruzi. Further, the selectivity ratio was above 28 in series [2] and above 41 in series [3].

For the compound `Nc1nc(N)nc(Nc2ccc([As]3SCC(CO)S3)cc2)n1` (stereo not drawn) [MELARSOPROL], in series [1], the midpoint of inhibition, the IC50, lay at 0.01 µM.
